inhibition, IC50 and Activity data for 40 compounds are collected here from ChEMBL document CHEMBL1146850, “Dithiocarbamic acid esters as anticancer agent. Part 1: 4-substituted-piperazine-1-carbodithioic acid 3-cyano-3,3-diphenyl-propyl esters” (Bioorg Med Chem Lett, 2006).

The structures appear in SMILES notation.

Data set [1] concerns HL-60. In words: Antiproliferative activity against human HL60 cells at 33 uM by MTT assay. Type of data set: functional. In outline:
(§1)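 HL-60 cells kept in RPMI-1640 with 10% FBS, penicillin 100 U/mL and streptomycin at 37 °C under humidified CO2. Exponentially growing cells seeded at 1–2.5 × 10^4 cells/mL. Compound added after 24 h, with medium-only controls. Exposure 48 h, then viable cells read by MTT at 570 nm absorbance. Screened at four concentrations, with single-concentration data given at 33.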
(In general: Tetrazolium assays rely on reduction of a dye to a coloured formazan, in cell work by metabolically active cells.)

Data set [2] concerns Bel-7402. In words: Antiproliferative activity against human Bel7402 cells at 33 uM by SRB assay. It counts as functional. A digest of the protocol:
(§2)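 Bel-7402 cells kept in RPMI-1640 with 10% FBS, penicillin 100 U/mL and streptomycin at 37 °C under humidified CO2. Exponentially growing cells seeded at 1–2.5 × 10^4 cells/mL. Compound added 24 h later, with medium only for controls. Incubation 48 h, then viable cells counted by SRB. Screened at four concentrations, with single-concentration data given at 33.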
In general terms: Sulforhodamine B stains cellular protein and so reports cell mass.

Data set [3] has as its system Bel-7402. In words: Antiproliferative activity against human Bel7402 cells by SRB assay. Type of data set: functional, cell-based. In outline: as §2
In data set [4] the test system is HL-60. Kind of data set: Antiproliferative activity against human HL60 cells by MTT assay. Type of data set: functional, cell-based. In outline:
as §1

Data set [5] has as its system Rattus norvegicus. Kind of data set: Toxicity in rat at 10 g/kg after 10 days. As to conditions: in vivo, 10000 mg/kg, 240 h; call rule not given here.
The next data set concerns H22. In words: Antiproliferative activity against mouse H22 cells. It counts as functional.
For a further data set, the system named is BGC-823. Kind of data set: Antiproliferative activity against human BGC823 cells implanted in nude mouse. Type of data set: functional.
The test system of another data set is CCRF S-180. In words: Antiproliferative activity against mouse S180 cells. It counts as functional.
In data set [6] the test system is Rattus norvegicus. Kind of data set: Toxicity in rat at 10 g/kg after 10 days assessed as change in body weight relative to control. The following applies: in vivo, 10000 mg/kg, 240 h.

Consider `N#CC(CCSC(=S)N1CCN(S(=O)(=O)c2ccccc2)CC1)(c1ccccc1)c1ccccc1`, for which the inhibition at 33 µM in the data set on HL-60 [1] and with Bel-7402 [2] was 0% in each case.
On to `N#CC(CCSC(=S)N1CCN(c2ccc([N+](=O)[O-])cc2)CC1)(c1ccccc1)c1ccccc1`, for which the inhibition – broadly, the drop in the measured response relative to a control, in per cent – at 33 µM in the data set with HL-60 [1] is 7.8%; in the data set on Bel-7402 [2], 2.2%.
The like results for `COc1cccc(N2CCN(C(=S)SCCC(C#N)(c3ccccc3)c3ccccc3)CC2)c1` were, in that order, 9.8% and 15.5%.
For the compound `CCOC(=O)N1CCN(C(=S)SCCC(C#N)(c2ccccc2)c2ccccc2)CC1`, the results for the inhibition at 33 µM with HL-60 [1] and in the data set with Bel-7402 [2] were 0% and 35%, respectively.
For `CS(=O)(=O)N1CCN(C(=S)SCCC(C#N)(c2ccccc2)c2ccccc2)CC1`, the inhibition at 33 µM in the data set on HL-60 [1] was 24.9%; with Bel-7402 [2], 13.4%.
The like results for `N#CC(CCSC(=S)N1CCN(S(=O)(=O)c2ccc(F)cc2)CC1)(c1ccccc1)c1ccccc1` were, in that order, 0% and 9.7%.
Turning to `N#CC(CCSC(=S)N1CCN(C(=O)CCCl)CC1)(c1ccccc1)c1ccccc1`, the results for the inhibition at 33 µM with HL-60 [1] and with Bel-7402 [2] were 43.3% and 22%, respectively.
As to `N#CC(CCSC(=S)N1CCN(CCCl)CC1)(c1ccccc1)c1ccccc1`, the inhibition at 33 µM worked out at 53.6% in the data set on HL-60 [1] and 28.7% in the data set on Bel-7402 [2].
Consider `COc1ccc(S(=O)(=O)N2CCN(C(=S)SCCC(C#N)(c3ccccc3)c3ccccc3)CC2)cc1`, for which the inhibition at 33 µM with HL-60 [1] was determined as 1.5%; in the data set with Bel-7402 [2], 5.4%.
Turning to `N#CC(CCSC(=S)N1CCN(Cc2ccccc2)CC1)(c1ccccc1)c1ccccc1`, the inhibition at 33 µM with HL-60 [1] was 12.5%; in the data set on Bel-7402 [2], 4.7%.
Consider `N#CC(CCSC(=S)N1CCN(C(=O)CCBr)CC1)(c1ccccc1)c1ccccc1`, for which the inhibition at 33 µM in the data set on HL-60 [1] was found to be 82.2%; in the data set with Bel-7402 [2], 23.4%.
As to `COc1ccccc1N1CCN(C(=S)SCCC(C#N)(c2ccccc2)c2ccccc2)CC1`, the inhibition at 33 µM in the data set with HL-60 [1] came to 4.8%; in the data set with Bel-7402 [2], 0%.
For the compound `N#CC(CCSC(=S)N1CCN(c2ccccc2)CC1)(c1ccccc1)c1ccccc1`, the inhibition at 33 µM stood at 10.5% with HL-60 [1] and 0% with Bel-7402 [2].
Regarding `N#CC(CCSC(=S)N1CCN(c2ccccc2F)CC1)(c1ccccc1)c1ccccc1`, the values for the inhibition at 33 µM in the data set on HL-60 [1] and in the data set with Bel-7402 [2] were 0% and 4.3%, respectively.
As to `CCCCCCN1CCN(C(=S)SCCC(C#N)(c2ccccc2)c2ccccc2)CC1`, the inhibition at 33 µM turned out to be 2.57% in the data set on HL-60 [1] and 12.7% in the data set with Bel-7402 [2].
For the compound `N#CC(CCSC(=S)N1CCN(c2cccc(Cl)c2)CC1)(c1ccccc1)c1ccccc1`, the inhibition at 33 µM came to 4.2% in the data set with HL-60 [1] and 0% in the data set on Bel-7402 [2].
For the compound `N#CC(CCSC(=S)N1CCN(C(=O)c2ccco2)CC1)(c1ccccc1)c1ccccc1`, the inhibition at 33 µM with HL-60 [1] came to 30.4%; in the data set on Bel-7402 [2] it was 17.7%.
The like results for `N#CC(CCSC(=S)N1CCN(S(=O)(=O)c2ccccc2[N+](=O)[O-])CC1)(c1ccccc1)c1ccccc1` were, in that order, 0% and 0%.
Take `N#CC(CCSC(=S)N1CCN(S(=O)(=O)c2cccc(C(F)(F)F)c2)CC1)(c1ccccc1)c1ccccc1`: the inhibition at 33 µM in the data set with HL-60 [1] and in the data set on Bel-7402 [2] was 0% throughout.
With `CN1CCN(C(=S)SCCC(C#N)(c2ccccc2)c2ccccc2)CC1`, the inhibition at 33 µM in the data set with HL-60 [1] came to 79%; in the data set with Bel-7402 [2], 75.2%. Moreover, the results for the concentration for half-maximal inhibition (IC50) in the data set on Bel-7402 [3] and in the data set on HL-60 [4] were 27.1 µM and 9.9 µM, respectively.
`N#CC(CCSC(=S)N1CCNCC1)(c1ccccc1)c1ccccc1`: the inhibition at 33 µM in the data set with HL-60 [1] was 98.7%; in the data set with Bel-7402 [2], 95.5%. Also, the IC50 (commonly the concentration that gives 50% inhibition) with Bel-7402 [3] was 11.5 µM; in the data set on HL-60 [4], 5.3 µM.
Turning to `N#CC(CCSC(=S)N1CCN(c2ncccn2)CC1)(c1ccccc1)c1ccccc1`, the inhibition at 33 µM in the data set with HL-60 [1] turned out to be 24.2%; with Bel-7402 [2], 33.2%.
`N#CC(CCSC(=S)N1CCN(CCO)CC1)(c1ccccc1)c1ccccc1`: the inhibition at 33 µM with HL-60 [1] came out at 92.5%; in the data set on Bel-7402 [2], 57.7%. Further, the IC50 was found to be 11.7 µM in the data set on Bel-7402 [3] and 24.5 µM in the data set with HL-60 [4].
For `N#CC(CCSC(=S)N1CCN(S(=O)(=O)c2cccc([N+](=O)[O-])c2)CC1)(c1ccccc1)c1ccccc1`, the inhibition at 33 µM in the data set on HL-60 [1] worked out at 0%; in the data set on Bel-7402 [2], 5.5%.
Consider `N#CC(CCSC(=S)N1CCN(Cc2ccc3c(c2)OCO3)CC1)(c1ccccc1)c1ccccc1`, for which the inhibition at 33 µM in the data set with HL-60 [1] is 0%; in the data set on Bel-7402 [2] it was 16.6%.
On to `N#CC(CCSC(=S)N1CCN(C(c2ccccc2)c2ccc(Cl)cc2)CC1)(c1ccccc1)c1ccccc1` (centres undefined), for which the inhibition at 33 µM was found to be 2.7% with HL-60 [1] and 18% with Bel-7402 [2].
`CCN1CCN(C(=S)SCCC(C#N)(c2ccccc2)c2ccccc2)CC1`: the inhibition at 33 µM with HL-60 [1] was -7.81%; with Bel-7402 [2], 4.97%.
The matching figures for `Cc1ccc(Cl)cc1N1CCN(C(=S)SCCC(C#N)(c2ccccc2)c2ccccc2)CC1`: 0% and 14.6%.
On to `CS(=O)(=O)OCCC(=O)N1CCN(C(=S)SCCC(C#N)(c2ccccc2)c2ccccc2)CC1`, for which the inhibition at 33 µM came to 0% in the data set on HL-60 [1] and 1.09% in the data set on Bel-7402 [2].
Turning to `N#CC(CCSC(=S)N1CCN(S(=O)(=O)c2c(Cl)cccc2Cl)CC1)(c1ccccc1)c1ccccc1`, the inhibition at 33 µM with HL-60 [1] and in the data set on Bel-7402 [2] was 0% each time.
Take `COc1ccc(N2CCN(C(=S)SCCC(C#N)(c3ccccc3)c3ccccc3)CC2)cc1`: the inhibition at 33 µM was 8.5% in the data set on HL-60 [1] and 14.9% with Bel-7402 [2].
The matching figures for `N#CC(CCSC(=S)N1CCN(c2ccccc2Cl)CC1)(c1ccccc1)c1ccccc1`: 0% and 0%.
The matching figures for `N#CC(CCSC(=S)N1CCN(c2ccc(Cl)c(Cl)c2)CC1)(c1ccccc1)c1ccccc1`: 0.7% and 23.3%.
On to `N#CC(CCSC(=S)N1CCN(S(=O)(=O)c2ccc([N+](=O)[O-])cc2)CC1)(c1ccccc1)c1ccccc1`, for which the inhibition at 33 µM in the data set on HL-60 [1] was 0%; in the data set with Bel-7402 [2], 0.2%.
Turning to `N#CC(CCSC(=S)N1CCN(c2ccc(F)cc2)CC1)(c1ccccc1)c1ccccc1`, the inhibition at 33 µM in the data set on HL-60 [1] came out at 0%; in the data set with Bel-7402 [2], 15.9%.
As to `N#CC(CCSC(=S)N1CCN(c2cccc(C(F)(F)F)c2)CC1)(c1ccccc1)c1ccccc1`, the inhibition at 33 µM turned out to be 8.5% in the data set with HL-60 [1] and 26.3% in the data set with Bel-7402 [2].
For the compound `Cc1ccccc1N1CCN(C(=S)SCCC(C#N)(c2ccccc2)c2ccccc2)CC1`, the inhibition at 33 µM in the data set on HL-60 [1] and with Bel-7402 [2] was 0% each time.
Regarding `N#CC(CCSC(=S)N1CCN(c2ccccn2)CC1)(c1ccccc1)c1ccccc1`, the inhibition at 33 µM in the data set on HL-60 [1] stood at 31.8%; in the data set on Bel-7402 [2] it was 22.6%.
Turning to `CCCCN1CCN(C(=S)SCCC(C#N)(c2ccccc2)c2ccccc2)CC1`, the results for the inhibition at 33 µM in the data set on HL-60 [1] and in the data set on Bel-7402 [2] were -13.5% and 11%, respectively.
Turning to `CN1CCN(C(=S)SCCC(C#N)(c2ccccc2)c2ccccc2)CC1.Cl`, the Activity result in the data set on Rattus norvegicus [5] is “Not Active”; in the data set on H22 it was 39.3%; in the data set with BGC-823, 18.1%; with CCRF S-180, 46.4%; in the data set with Rattus norvegicus [6], “Not Active”.
